Where “and” joins values, the source holds several entries; their conditions need not be identical. Equal values may be shown once.
Tests used:
[1] = target: Estrogen receptor (Bos taurus) (UniProt Q9XSB5+P49884); assay: Relative binding affinity for calf uterine estrogen receptor compared to [3H]estradiol; format: protein assay
Method in brief: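 Competition binding with calf uterine cytosol and [3H]estradiol, incubated 16 h at 4 °C and stopped with dextran-coated charcoal. Supernatant radioactivity counted after centrifugation. Six competitor concentrations spanned 50% displacement on a semilog plot. RBA = (molar E2 concentration / competitor concentration each giving 50% reduction of bound [3H]E2) × 100.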

[2] = target: T1, Estrogen receptor (Mus musculus) (UniProt O08537+P19785); assay: Uterotrophic effect in mice at 0 ug; format: functional, tissue-based; conditions: Uterus
T1 sequence (O08537 whole entry, looked up): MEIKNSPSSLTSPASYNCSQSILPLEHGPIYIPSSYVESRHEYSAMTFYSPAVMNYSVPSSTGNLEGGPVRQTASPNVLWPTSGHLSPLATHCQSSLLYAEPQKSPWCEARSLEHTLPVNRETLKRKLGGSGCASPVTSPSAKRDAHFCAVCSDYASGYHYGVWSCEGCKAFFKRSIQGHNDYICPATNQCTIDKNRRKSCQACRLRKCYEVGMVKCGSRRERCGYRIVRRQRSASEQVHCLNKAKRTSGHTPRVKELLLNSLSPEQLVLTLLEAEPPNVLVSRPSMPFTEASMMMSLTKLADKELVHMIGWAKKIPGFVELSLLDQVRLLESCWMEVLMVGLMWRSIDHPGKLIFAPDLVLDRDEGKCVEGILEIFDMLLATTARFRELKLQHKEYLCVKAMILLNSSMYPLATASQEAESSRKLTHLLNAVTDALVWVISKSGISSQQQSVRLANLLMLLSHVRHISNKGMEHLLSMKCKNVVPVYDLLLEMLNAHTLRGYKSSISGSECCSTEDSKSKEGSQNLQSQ
T1 sequence (P19785 whole entry, looked up): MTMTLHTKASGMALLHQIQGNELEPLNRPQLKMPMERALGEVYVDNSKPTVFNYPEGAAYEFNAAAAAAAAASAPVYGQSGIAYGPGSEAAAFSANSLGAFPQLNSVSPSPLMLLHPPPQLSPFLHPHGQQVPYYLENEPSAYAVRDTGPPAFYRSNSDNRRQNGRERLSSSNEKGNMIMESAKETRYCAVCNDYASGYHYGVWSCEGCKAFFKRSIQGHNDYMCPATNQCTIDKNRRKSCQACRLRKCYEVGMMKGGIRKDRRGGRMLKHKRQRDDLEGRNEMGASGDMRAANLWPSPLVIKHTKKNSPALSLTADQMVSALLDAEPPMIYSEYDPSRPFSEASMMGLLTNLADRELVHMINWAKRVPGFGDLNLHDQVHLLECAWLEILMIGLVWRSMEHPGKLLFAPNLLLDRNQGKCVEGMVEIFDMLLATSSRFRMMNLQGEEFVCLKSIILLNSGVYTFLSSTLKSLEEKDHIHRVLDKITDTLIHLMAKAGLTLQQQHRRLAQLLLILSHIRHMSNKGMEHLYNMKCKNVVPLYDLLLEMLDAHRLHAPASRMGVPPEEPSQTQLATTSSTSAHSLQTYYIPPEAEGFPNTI
Method in brief: (§1)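 Immature female NMRI mice, 20 days old (14.5 ± 1.2 g), 10 per randomized group. Received test compound subcutaneously in 0.1 mL olive oil daily for 3 days. Uteri removed 24 h after final dose, Bouin-fixed, washed, dried and weighed to measure stimulation of uterine growth.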

[3] = target: T1, Estrogen receptor (Mus musculus); assay: Uterotrophic effect in mice at 1 ug; format: functional, tissue-based; conditions: Uterus; method in brief: as §1
[4] = target: T1, Estrogen receptor (Mus musculus); assay: Uterotrophic effect in mice at 10 ug; format: functional, tissue-based; conditions: Uterus; method in brief: as §1
[5] = target: T1, Estrogen receptor (Mus musculus); assay: Uterotrophic effect in mice at 100 ug; format: functional, tissue-based; conditions: Uterus; method in brief: as §1
[6] = target: T1, Estrogen receptor (Mus musculus); assay: Uterotrophic effect in mice at 1000 ug; format: functional, tissue-based; conditions: Uterus; method in brief: as §1
[7] = target: T1, Estrogen receptor (Mus musculus); assay: Percent inhibition of estrone stimulated uterine growth in mice at 10 […]; format: functional
Method in brief: (§2)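 Immature NMRI mice, 20 days old (14.5 ± 1.2 g), randomly grouped 10 per group. Given daily subcutaneous test compound in 0.1 mL olive oil for 3 days, together with estrone to stimulate uterine growth. Uteri taken 24 h after last injection, fixed in Bouin's solution, washed, dried and weighed. Read-out is inhibition of estrone-stimulated uterine growth.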

[8] = target: T1, Estrogen receptor (Mus musculus); assay: Percent inhibition of estrone stimulated uterine growth in mice at 100 […]; format: functional; method in brief: as §2
[9] = target: T1, Estrogen receptor (Mus musculus); assay: Anti-uterotrophic effect in mice at 0 ug; format: functional; method in brief: as §2
[10] = target: T1, Estrogen receptor (Mus musculus); assay: Anti-uterotrophic effect in mice at 0.1 ug; format: functional; method in brief: as §2
[11] = target: T1, Estrogen receptor (Mus musculus); assay: Anti-uterotrophic effect in mice at 1 ug; format: functional; method in brief: as §2
[12] = target: T1, Estrogen receptor (Mus musculus); assay: Anti-uterotrophic effect in mice at 10 ug; format: functional; method in brief: as §2
[13] = target: T1, Estrogen receptor (Mus musculus); assay: Anti-uterotrophic effect in mice at 100 ug; format: functional; method in brief: as §2
[14] = target: T1, Estrogen receptor (Mus musculus); assay: Anti-uterotrophic effect in mice at 1000 ug; format: functional; method in brief: as §2
Rattus norvegicus [15] = assay: Percent change in tumor area in DMBA-induced carcinoma in rats after 28 day therapy at 2 mg/kg; format: functional
Rattus norvegicus [16] = assay: Percent change in tumor area in DMBA-induced carcinoma in rats after 28 day therapy at 5 mg/kg; format: functional
Rattus norvegicus [17] = assay: Percent reduction in tumor size (<50%) in DMBA-induced mammary carcinoma in rats at 2 mg/kg/day; format: functional
Rattus norvegicus [18] = assay: ercent reduction in tumor size (<50%) in DMBA-induced mammary carcinoma in rats at 5 mg/kg/day; format: functional
Rattus norvegicus [19] = assay: Percent increase in tumor size (>150%) in DMBA-induced mammary carcinoma in rats at 2 mg/kg/day; format: functional
Rattus norvegicus [20] = assay: Percent increase in tumor size (>150%) in DMBA-induced mammary carcinoma in rats at 5 mg/kg/day; format: functional
Rattus norvegicus [21] = assay: Percent unchanged tumor size (51-150%) in DMBA-induced mammary carcinoma in rats at 2 mg/kg/day; format: functional
Rattus norvegicus [22] = assay: Percent unchanged tumor size (51-150%) in DMBA-induced mammary carcinoma in rats at 5 mg/kg/day; format: functional
Rattus norvegicus [23] = assay: Percent change in body weight in DMBA-induced mammary carcinoma in rats after 7 day therapy at 2 mg/kg/day; format: functional
Rattus norvegicus [24] = assay: Percent change in body weight in DMBA-induced mammary carcinoma in rats after 7 day therapy at 5 mg/kg/day; format: functional
Rattus norvegicus [25] = assay: Percent remission in DMBA-Induced Mammary Carcinoma in rats at 2 mg/kg/day; format: functional
Rattus norvegicus [26] = assay: Percent remission in DMBA-Induced Mammary Carcinoma in rats at 5 mg/kg/day; format: functional
[27] = target: T1, Estrogen receptor (Mus musculus); assay: Percent inhibition of estrone stimulated uterine growth in mice at 1000 […]; format: functional; method in brief: as §2
[28] = target: T1, Estrogen receptor (Mus musculus); assay: Uterotrophic effect in mice at 24 ug; format: functional, tissue-based; conditions: Uterus; method in brief: as §1
[29] = target: T1, Estrogen receptor (Mus musculus); assay: Uterotrophic effect in mice at 250 ug; format: functional, tissue-based; conditions: Uterus; method in brief: as §1
[30] = target: T1, Estrogen receptor (Mus musculus); assay: Uterotrophic effect in mice at 8 ug; format: functional, tissue-based; conditions: Uterus; method in brief: as §1
[31] = target: T1, Estrogen receptor (Mus musculus); assay: Uterotrophic effect in mice at 80 ug; format: functional, tissue-based; conditions: Uterus; method in brief: as §1
[32] = target: T1, Estrogen receptor (Mus musculus); assay: Anti-uterotrophic effect in mice at 5 ug; format: functional; method in brief: as §2
[33] = target: T1, Estrogen receptor (Mus musculus); assay: Anti-uterotrophic effect in mice at 50 ug; format: functional; method in brief: as §2
[34] = target: T1, Estrogen receptor (Mus musculus); assay: Anti-uterotrophic effect in mice at 500 ug; format: functional; method in brief: as §2
[35] = target: T1, Estrogen receptor (Mus musculus); assay: Percent inhibition of estrone stimulated uterine growth in mice at 50 […]; format: functional; method in brief: as §2
[36] = target: T1, Estrogen receptor (Mus musculus); assay: Percent inhibition of estrone stimulated uterine growth in mice at 500 […]; format: functional; method in brief: as §2
Rattus norvegicus [37] = assay: Percent reduction in tumor size (<50%) in DMBA-induced mammary carcinoma in rats at 5 mg/kg/day; format: functional
[38] = target: T1, Estrogen receptor (Mus musculus); conditions: Uterus
[39] = target: T1, Estrogen receptor (Mus musculus)
[40] = target: T1, Estrogen receptor (Mus musculus); assay: Percent inhibition of estrone stimulated uterine growth in mice at 5 […]; format: functional; method in brief: as §2

relative binding affinity (RBA) [1]	Effect [2]	Effect [3]	Effect [4]	Effect [5]	Effect [6]	Effect [9]	Effect [33]	Effect [34]	Structure (SMILES)	further results
0.9									Cc1ccc(O)cc1C(C)(C)C(C)(C)c1cc(O)ccc1C	
0.01									CC(C)(c1cc(O)cc(Cl)c1)C(C)(C)c1cc(O)cc(Cl)c1	
< 0.01									COc1ccc(O)cc1C(C)(C)C(C)(C)c1cc(O)ccc1OC	
6.4	16.4	27	38.8	42.6	38.5	13.8			CC(C)(c1ccc(O)cc1F)C(C)(C)c1ccc(O)cc1F	inhibition [7]: 20%; inhibition [8]: 35%; Effect [10]: 47.7; Effect [11]: 49.9; Effect [12]: 41; Effect [13]: 35.9; Effect [14]: 34.2; Change of area (Rattus norvegicus [15]): 22%; Change of area (Rattus norvegicus [16]): -47%; Change of size (Rattus norvegicus [17]): 4%; Change of size (Rattus norvegicus [18]): 10%; Change of size (Rattus norvegicus [19]): 18%; Change of size (Rattus norvegicus [20]): 13%; Change of size (Rattus norvegicus [21]): 14%; Change of size (Rattus norvegicus [22]): 3%; Change of weight (Rattus norvegicus [23]): -3.1%; Change of weight (Rattus norvegicus [24]): -4%; Remission (Rattus norvegicus [25]): 64%; Remission (Rattus norvegicus [26]): 74%; inhibition [27]: 40%
3	9.2				13.4				CC(C)(c1cccc(O)c1)C(C)(C)c1cccc(O)c1	Effect [28]: 15.7; Effect [29]: 14.6; Effect [30]: 9.8; Effect [31]: 15.4
3.6	9.2				14.3				CC(C)(c1ccc(O)cc1)C(C)(C)c1ccc(O)cc1	Effect [28]: 15.7; Effect [29]: 13.3; Effect [30]: 10.6; Effect [31]: 15.8
3.4	13.7	35.8	51.5	32.7	35.2	13.7	38.9	35.2	CC(C)(c1ccc(O)cc1Cl)C(C)(C)c1ccc(O)cc1Cl	Effect [32]: 48.4; inhibition [35]: 17%; inhibition [36]: 29%
4	9.7	15.4	16.6	22.6	35.6	13.7	37.2	32.5	CC(C)(c1cc(O)ccc1F)C(C)(C)c1cc(O)ccc1F	Effect [32]: 48.6; inhibition [35]: 29%; inhibition [36]: 43%; Change of area (Rattus norvegicus [15]): 441%; Change of area (Rattus norvegicus [16]): 396%; Remission (Rattus norvegicus [17]): 7%; Change of size (Rattus norvegicus [19]): 77%; Change of size (Rattus norvegicus [20]): 89%; Change of size (Rattus norvegicus [21]): 16%; Change of size (Rattus norvegicus [22]): 7%; Change of weight (Rattus norvegicus [23]): 3.5%; Change of weight (Rattus norvegicus [24]): 2.9%; Remission (Rattus norvegicus [25]): 0%; Remission (Rattus norvegicus [26]): 0%; Change of size (Rattus norvegicus [37]): 4%
0.45									COc1cc(O)ccc1C(C)(C)C(C)(C)c1ccc(O)cc1OC	
2.6	11.1	16.6	22.2	28	38	13.7	50	37.3	Cc1cc(O)ccc1C(C)(C)C(C)(C)c1ccc(O)cc1C	Effect [32]: 51.2; inhibition [36]: 22%
									C[C@]12CC[C@@H]3c4ccc(O)cc4CC[C@H]3[C@@H]1CCC2=O	uterine weight [38]: 45.3 mg/100 g; uterine weight [39]: 47.8 mg/100 g
3.5	11.1	14.7	22.6	33	35.7	13.7	44.2 and 34.9	37.8	CC(C)(c1cc(O)ccc1Cl)C(C)(C)c1cc(O)ccc1Cl	Inhibition (alpha = 0.01) [35]: 36%; inhibition [40]: 7%; Inhibition (alpha = 0.01) [36]: 27%
